The source made the active and inactive calls. No cut-off for these calls is given here.
Assays:
Assay type in all cases: functional
SK-MEL-5 = experiment: Growth inhibition of human SK-MEL-5 cells after 48 hrs by sulforhodamine B assay; conditions: SK-MEL-5, 48 h
Outline: (§1)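 Adherent lines plated and held 24 h at 37 °C, 5% CO2, 100% humidity; time-zero plates TCA-fixed at drug addition. Drugs from DMSO stocks were made into five concentrations by 10-fold or half-log serial dilution and applied for 48 h continuous exposure. Cells were fixed with cold TCA (10% final) for 60 min at 4 °C, then stained with 0.4% SRB in 1% acetic acid for 10 min. Dye was solubilized in 10 mM Tris base and read at 515 nm. GI50 was taken from log concentration–growth curves.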

[1] = Cytotoxicity against human prostate cancer cells after 48 hrs by sulforhodamine B assay; conditions: Cancer cell lines
Outline: (§2)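 NCI five-dose screen: about 60 human tumour lines grouped into nine subpanels were plated and incubated 24 h before dosing. Compounds went in as DMSO stock and were diluted in medium to five final concentrations (0.01–100 µM). Exposure was 48 h continuous at 37 °C, 5% CO₂, followed by TCA fixation and SRB staining read at 515 nm. Per-line GI₅₀, TGI and LC₅₀ came from log concentration–% growth curves, averaged per subpanel as MG-MID.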

ACHN = experiment: Growth inhibition of human ACHN cells after 48 hrs by sulforhodamine B assay
Outline: (§3)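 NCI 60-line panel, five concentrations (0.01–100 µM) from DMSO stock diluted in medium with gentamicin. Cells were plated 24 h before dosing, with time-zero plates fixed at drug addition, then exposed 48 h at 37 °C, 5% CO₂. Adherent cells were fixed with cold TCA (10% final) and suspension cells with 16% TCA. Staining used 0.4% SRB, solubilised in 10 mM Tris and read at 515 nm. GI₅₀ was taken from log concentration–% growth curves.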

SF-539 = experiment: Growth inhibition of human SF539 cells after 48 hrs by sulforhodamine B assay; conditions: SF-539, 48 h; outline: as §1
[2] = Cytotoxicity against human ovarian cancer cells after 48 hrs by sulforhodamine B assay; conditions: Cancer cell lines; outline: as §2
[3] = Cytotoxicity against human colon cancer cells after 48 hrs by sulforhodamine B assay; conditions: Cancer cell lines; outline: as §2
NCI-H226 = experiment: Growth inhibition of human NCI-H226 cells after 48 hrs by sulforhodamine B assay; conditions: NCI-H226, 48 h; outline: as §3
DU-145 = experiment: Growth inhibition of human DU145 cells after 48 hrs by sulforhodamine B assay; conditions: DU-145, 48 h; outline: as §3
[4] = Cytotoxicity against human renal cancer cells after 48 hrs by sulforhodamine B assay; conditions: Cancer cell lines; outline: as §2
CAKI-1 = experiment: Growth inhibition of human Caki1 cells after 48 hrs by sulforhodamine B assay; conditions: CAKI-1, 48 h; outline: as §3
[5] = Cytotoxicity against human CNS cancer cells after 48 hrs by sulforhodamine B assay; conditions: Cancer cell lines; outline: as §2
COLO 205 = experiment: Growth inhibition of human COLO205 cells after 48 hrs by sulforhodamine B assay; conditions: COLO 205, 48 h; outline: as §3
[6] = Cytotoxicity against human leukemia cells after 48 hrs by sulforhodamine B assay; conditions: Leukemia cell; outline: as §2
NCI-H522 = experiment: Growth inhibition of human NCI-H522 cells after 48 hrs by sulforhodamine B assay; conditions: NCI-H522, 48 h; outline: as §3
KM12 = experiment: Growth inhibition of human KM12 cells after 48 hrs by sulforhodamine B assay; conditions: KM12, 48 h; outline: as §3
MDA-MB-435 = experiment: Growth inhibition of human MDA-MB-435 cells after 48 hrs by sulforhodamine B assay; conditions: MDA-MB-435, 48 h; outline: as §3
SW-620 = experiment: Growth inhibition of human SW620 cells after 48 hrs by sulforhodamine B assay; conditions: SW-620, 48 h; outline: as §1
SNB-19 = experiment: Growth inhibition of human SNB19 cells after 48 hrs by sulforhodamine B assay; conditions: SNB-19, 48 h; outline: as §1
RXF 393 = experiment: Growth inhibition of human […] cells after 48 hrs by sulforhodamine B assay; conditions: RXF 393, 48 h; outline: as §3
HCC 2998 = experiment: Growth inhibition of human HCC2998 cells after 48 hrs by sulforhodamine B assay; conditions: HCC 2998, 48 h; outline: as §3
CCRF-CEM = experiment: Growth inhibition of human CCRF-CEM cells after 48 hrs by sulforhodamine B assay; outline: as §3
NCI-H460 = experiment: Growth inhibition of human NCI-H460 cells after 48 hrs by sulforhodamine B assay; conditions: NCI-H460, 48 h; outline: as §3
SF-295 = experiment: Growth inhibition of human SF295 cells after 48 hrs by sulforhodamine B assay; conditions: SF-295, 48 h; outline: as §3
MCF7 = experiment: Growth inhibition of human MCF7 cells after 48 hrs by sulforhodamine B assay; conditions: MCF7, 48 h; outline: as §3
NCI/ADR-RES = experiment: Growth inhibition of human NCI/ADR-RES cells after 48 hrs by sulforhodamine B assay; outline: as §3
IGROV-1 = experiment: Growth inhibition of human IGROV1 cells after 48 hrs by sulforhodamine B assay; conditions: IGROV-1, 48 h; outline: as §3
SF-268 = experiment: Growth inhibition of human SF268 cells after 48 hrs by sulforhodamine B assay; conditions: SF-268, 48 h; outline: as §3
LOX IMVI = experiment: Growth inhibition of human LOXIMVI cells after 48 hrs by sulforhodamine B assay; outline: as §3
BT-549 = experiment: Growth inhibition of human BT549 cells after 48 hrs by sulforhodamine B assay; conditions: BT-549, 48 h; outline: as §3
M14 = experiment: Growth inhibition of human M14 cells after 48 hrs by sulforhodamine B assay; conditions: M14, 48 h; outline: as §3
K562 = experiment: Growth inhibition of human K562 cells after 48 hrs by sulforhodamine B assay; outline: as §3
OVCAR-4 = experiment: Growth inhibition of human OVCAR4 cells after 48 hrs by sulforhodamine B assay; conditions: OVCAR-4, 48 h; outline: as §3
SK-OV-3 = experiment: Growth inhibition of human SKOV3 cells after 48 hrs by sulforhodamine B assay; conditions: SK-OV-3, 48 h; outline: as §1
SNB-75 = experiment: Growth inhibition of human SNB75 cells after 48 hrs by sulforhodamine B assay; conditions: SNB-75, 48 h; outline: as §1
T47D = experiment: Growth inhibition of human T47D cells after 48 hrs by sulforhodamine B assay; outline: as §1
786-0 = experiment: Growth inhibition of human 786-0 cells after 48 hrs by sulforhodamine B assay; conditions: 786-0, 48 h; outline: as §3
HT-29 = experiment: Growth inhibition of human HT-29 cells after 48 hrs by sulforhodamine B assay; conditions: HT-29, 48 h; outline: as §3
[7] = Cytotoxicity against human breast cancer cells after 48 hrs by sulforhodamine B assay; conditions: Cancer cell lines; outline: as §2
[8] = Cytotoxicity against human lung cancer cells after 48 hrs by sulforhodamine B assay; conditions: Cancer cell lines; outline: as §2
SK-MEL-28 = experiment: Growth inhibition of human SK-MEL-28 cells after 48 hrs by sulforhodamine B assay; conditions: SK-MEL-28, 48 h; outline: as §1
HOP-92 = experiment: Growth inhibition of human HOP92 cells after 48 hrs by sulforhodamine B assay; conditions: HOP-92, 48 h; outline: as §3

In the case of `O=C1CC(=O)N(C(=O)c2nn(-c3ccc(Cl)cc3)cc2O)N1`, the GI50 (SK-MEL-5) is reported as 1.92 µM, the GI50 [1] is reported as 0.67 µM and the GI50 (ACHN) is reported as 0.58 µM. The GI50 (SF-539) was 0.37 µM, the GI50 [2] was 1.08 µM and the TGI [2] was 84 µM. For the same compound, the GI50 [3] was 1.51 µM, the TGI [3] was 86.2 µM and the GI50 (NCI-H226) was 0.73 µM. For the same compound, the GI50 (DU-145) was 0.98 µM, the GI50 [4] was 0.85 µM and the TGI [4] was 71.8 µM. For the same compound, the GI50 (CAKI-1) was 0.65 µM, the GI50 [5] was 0.33 µM and the TGI [5] was 87.9 µM. The GI50 (COLO 205) was 0.94 µM, the GI50 [6] was 0.42 µM and the TGI [6] was 10.8 µM. It also gave a GI50 (NCI-H522) of 0.3 µM, a GI50 (KM12) of 1.16 µM and a GI50 (MDA-MB-435) of 0.33 µM. For the same compound, the GI50 (SW-620) was 2.32 µM, the GI50 (SNB-19) was 0.51 µM and the GI50 (RXF 393) was 0.31 µM. The GI50 (HCC 2998) was 4.74 µM, the GI50 (CCRF-CEM) was 0.42 µM and the GI50 (NCI-H460) was 0.31 µM. It also gave a GI50 (SF-295) of 0.15 µM, a GI50 (MCF7) of 1.56 µM and a GI50 (NCI/ADR-RES) of 0.94 µM. The GI50 (IGROV-1) was 0.38 µM, the GI50 (SF-268) was 0.51 µM and the GI50 (LOX IMVI) was 1.37 µM. It also gave a GI50 (BT-549) of 0.37 µM, a GI50 (M14) of 0.71 µM and a GI50 (K562; K562, 48 h) of 0.29 µM. For the same compound, the GI50 (OVCAR-4) was 1.52 µM, the GI50 (SK-OV-3) was 1.92 µM and the GI50 (SNB-75) was 0.24 µM. For the same compound, the GI50 (T47D) was 0.45 µM, the GI50 (786-0) was 3.77 µM and the GI50 (HT-29) was 0.58 µM. For the same compound, the GI50 [7] was 0.82 µM, the TGI [7] was 79.6 µM and the GI50 [8] was 0.51 µM. For the same compound, the TGI [8] was 80.3 µM, the GI50 (SK-MEL-28) was 5.26 µM and the GI50 (HOP-92) was 0.5 µM.

Compound `Cc1cc(C)n(C(=O)c2nn(-c3ccc(Cl)cc3)cc2O)n1` has a GI50 (SK-MEL-5) of 6.76 µM, a GI50 [1] of 6.64 µM and a GI50 (ACHN) of 3.77 µM. For the same compound, the GI50 (SF-539) was 3.05 µM, the GI50 [2] was 5.27 µM and the TGI [2] was 87.8 µM. It also gave a GI50 [3] of 8.13 µM, a TGI [3] of 85.1 µM and a GI50 (NCI-H226) of 4.66 µM. It also gave a GI50 (DU-145) of 6.23 µM, a GI50 [4] of 4.52 µM and a TGI [4] of 71.3 µM. For the same compound, the GI50 (CAKI-1) was 4.23 µM, the GI50 [5] was 3.13 µM and the TGI [5] was 69.2 µM. It also gave a GI50 (COLO 205) of 18.5 µM, a GI50 [6] of 3.65 µM and a TGI [6] of 74.3 µM. For the same compound, the GI50 (NCI-H522) was 7.37 µM, the GI50 (KM12) was 5.07 µM and the GI50 (MDA-MB-435) was 3.94 µM. For the same compound, the GI50 (SW-620) was 8.02 µM, the GI50 (SNB-19) was 3.6 µM and the GI50 (RXF 393) was 4.58 µM. It also gave a GI50 (HCC 2998) of 15.1 µM, a GI50 (CCRF-CEM) of 3.66 µM and a GI50 (NCI-H460) of 2.38 µM. It also gave a GI50 (SF-295) of 1.81 µM, a GI50 (MCF7) of 4.52 µM and a GI50 (NCI/ADR-RES) of 4.42 µM. It also gave a GI50 (IGROV-1) of 3.16 µM, a GI50 (SF-268) of 4.13 µM and a GI50 (LOX IMVI) of 3.94 µM. The GI50 (BT-549) was 2.19 µM, the GI50 (M14) was 4.69 µM and the GI50 (K562) was “inactive”. It also gave a GI50 (OVCAR-4) of 9.19 µM, a GI50 (SK-OV-3) of 7.04 µM and a GI50 (SNB-75) of 3.52 µM. For the same compound, the GI50 (T47D) was 3.66 µM, the GI50 (786-0) was 9.64 µM and the GI50 (HT-29) was 3.29 µM. It also gave a GI50 [7] of 4.96 µM, a GI50 [8] of 4.69 µM and a TGI [8] of 81.7 µM. The GI50 (SK-MEL-28) was 6.28 µM and the GI50 (HOP-92) was 4.52 µM.

Reference: ChEMBL document CHEMBL1156332, “Polysubstituted pyrazoles, part 6. Synthesis of some 1-(4-chlorophenyl)-4-hydroxy-1H-pyrazol-3-carbonyl derivatives linked to nitrogenous heterocyclic ring systems as potential antitumor agents” (2010)
